PAFAH1B2 inh – inhibitors of human PAFAH1B2. recombinant PAFAH1B2, FP-rhodamine activity probe, fluorescence polarization. AID 492953. inhibition, % at 3.39 µM. 1.2% of 340,000 active. P68402;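 active = inhibition above the mean of all tested compounds plus 3 SD, cut at about 24% in these data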;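 note: 0% = enzyme with DMSO and 100% = wells lacking PAFAH1B2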
pPAFAH FP inh – pPAFAH (human) enzyme inhibition; recombinant pPAFAH, FP-rhodamine probe fluorescence polarization; inhibition, % at 3.39 µM; 1.5% of 330,000 active; AID 463082;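 active = inhibition above the mean inhibition across the screen plus 3 SD, cut at about 25% in these data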;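 note: inhibitors block binding of the rhodamine activity-based probe so polarization drops; 0% = enzyme with DMSO and 100% = wells lacking pPAFAH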
Target sequence (Q13093 whole entry, looked up): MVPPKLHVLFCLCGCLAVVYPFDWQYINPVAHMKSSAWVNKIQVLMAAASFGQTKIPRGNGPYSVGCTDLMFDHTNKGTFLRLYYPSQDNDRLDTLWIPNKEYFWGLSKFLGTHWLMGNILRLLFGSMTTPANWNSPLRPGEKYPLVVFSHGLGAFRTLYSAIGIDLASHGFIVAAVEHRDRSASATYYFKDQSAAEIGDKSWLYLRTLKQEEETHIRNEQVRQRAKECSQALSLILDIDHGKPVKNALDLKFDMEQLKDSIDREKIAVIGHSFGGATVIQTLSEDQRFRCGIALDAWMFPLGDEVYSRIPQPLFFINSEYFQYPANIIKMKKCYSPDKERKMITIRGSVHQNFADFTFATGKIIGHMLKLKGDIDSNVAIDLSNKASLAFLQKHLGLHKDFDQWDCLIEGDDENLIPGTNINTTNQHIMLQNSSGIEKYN
PAFAH1B3 inh – PAFAH1B3 (human) inhibition; Q15102; recombinant PAFAH1B3, FP-rhodamine probe, fluorescence polarization; inhibition, % at 3.39 µM; 0.28% of 340,000 active; AID 492972;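 active = inhibition above the screen-wide average of all tested compounds plus 3 SD, cut at about 25% in these data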;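 note: 0% = enzyme with DMSO only and 100% = wells lacking PAFAH1B3 protein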
Target sequence (Q15102 whole entry, looked up): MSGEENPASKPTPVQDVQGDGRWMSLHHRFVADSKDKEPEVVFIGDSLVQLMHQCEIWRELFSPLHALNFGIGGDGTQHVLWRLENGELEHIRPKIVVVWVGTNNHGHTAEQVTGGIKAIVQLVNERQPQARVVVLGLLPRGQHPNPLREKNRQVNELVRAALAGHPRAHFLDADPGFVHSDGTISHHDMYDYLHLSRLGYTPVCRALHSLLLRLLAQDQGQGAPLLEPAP
IMP-1 inh – blocks Pseudomonas aeruginosa IMP-1 metallo-beta-lactamase | purified IMP-1, nitrocefin hydrolysis, epi-absorbance fluorescence | inhibition, % at 5.6 µM | 0.45% of 290,000 active | AID 1556;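 active = inhibition above the mean plus 3 SD of all compounds in the same screening run, cut at about 4.5% in these data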;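 note: 0% = IMP-1 with DMSO and 100% = DMSO wells lacking enzyme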
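Material – recombinant IMP-1 enzyme, purified · Amount – IMP-1 0.2 nM before substrate addition · Medium – HEPES buffer pH 7.1 with ZnSO4 and Brij 35 · Timing – 25 °C, 15 min preincubation, 25 min reaction · Measured by – plate fluorescence quenching by hydrolysis product, ex 480/em 530 nm · Read-out – percent enzyme inhibition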
VIM-2 inhibitor – blocks Pseudomonas aeruginosa VIM-2 metallo-beta-lactamase | purified VIM-2, nitrocefin hydrolysis, epi-absorbance fluorescence | inhibition, % at 5.6 µM | 0.89% of 290,000 active | AID 1527;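 active = inhibition above the mean of all tested compounds plus 3 SD, cutoff set per screening run, cut at about 7.5% in these data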;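 note: red hydrolysis product quenches plate fluorescence so inhibitors raise well fluorescence; 0% = enzyme with DMSO and 100% = DMSO without enzyme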
PAFAH2 FP inh – inhibitors of human PAFAH2; 0.99% of 340,000 active; Q99487; recombinant PAFAH2, FP-rhodamine activity probe, fluorescence polarization; inhibition, % at 3.39 µM;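 active = inhibition above the mean over all tested compounds plus 3 SD, cut at about 30% in these data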;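 note: inhibitors block probe labeling of enzyme so polarization drops; 0% = enzyme with DMSO and 100% = wells lacking PAFAH2 protein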
PAFAH2 FP conf – confirmation of human PAFAH2 inhibitors | shares compounds with PAFAH2 FP inh | recombinant PAFAH2, FP-rhodamine activity probe, fluorescence polarization | inhibition, % at 3.39 µM | 65% of 2,300 active | AID 493030;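 active = mean inhibition over three repeats above a set limit taken from the earlier primary screen, cut at about 30% in these data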;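 note: inhibitor blocks binding of rhodamine activity probe so polarization falls; 0% = enzyme with DMSO and 100% = wells lacking PAFAH2 protein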
* marks the source's active call; other numbers are inactive results; / = no result shown. This is a sample that favours compounds with a hit; in the whole collection about 3.6% have one here.

SMILES | PAFAH1B2 inh | pPAFAH FP inh | PAFAH1B3 inh | IMP-1 inh | VIM-2 inhibitor | PAFAH2 FP inh | PAFAH2 FP conf
COc1ccc(N2CC(O)=C(c3nc(-c4ccc(F)cc4)cs3)C2=N)cc1OC | 1.5 | 21.6 | 10.0 | -2.7 | 0.8 | 41.3* | 41.7*
C[C@H](NC(=O)C1CC(=O)N(c2ccc(F)cc2)C1)C(=O)N1CCCCC1 (some centres not stated) | 1.7 | -5.4 | -1.0 | -0.1 | 0.3 | 30.4* | 5.3
Cc1ccc(C(=O)OCC(=O)Nc2cccc(S(=O)(=O)N3CCCCC3)c2)o1 | 2.8 | 6.2 | 0.7 | / | / | 41.6* | 26.5
CC(C)OC(=O)c1c(NC(=O)C2CC=CCC2C(=O)O)sc2c1CCCCC2 (configuration not stated) | 15.5 | 9.6 | 6.2 | 1.9 | -1.3 | 5.0 | /
N=c1sc2ccccc2n1-c1ccccc1 | 1.6 | 1.4 | -1.0 | -3.6 | -3.6 | 1.5 | /
O=c1cc(-c2ccc(O)c(O)c2)oc2ccc3ccccc3c12 | -1.6 | / | 5.7 | / | / | 34.5* | 47.5*
COc1ccc(S(=O)(=O)Nc2ccc3c(c2)C(=O)N([C@H](C)CO)C[C@H](C)[C@@H](CN(C)C(=O)NC2CCCCC2)O3)cc1 | 8.7 | 6.5 | 6.5 | / | / | 7.5 | /
CCCCNC(=O)COC(=O)c1ccc(C)c(NC(=O)c2ccco2)c1 | -1.9 | 4.4 | 0.9 | -1.6 | 0.4 | 50.3* | 45.3*
CCn1cc(C(=O)OCC(=O)NCc2ccccc2Cl)c(=O)c2ccc(C)nc21 | -0.4 | 2.9 | 2.8 | -3.2 | 1.9 | 35.3* | 22.9
CC(=O)N1CCN(S(=O)(=O)c2cccc(C(=O)OCc3cccc(F)c3)c2)CC1 | 9.0 | 11.1 | 3.3 | / | / | 6.7 | /
COc1cc(NC(=O)COC(=O)C=C(C)C)c(C)cc1[N+](=O)[O-] | -1.7 | 7.9 | 8.7 | -3.3 | -1.7 | 61.2* | 28.3
CC(C(=O)Nc1ccc(Cl)cc1)N1C(=O)NC2(CCCC2)C1=O (configuration not stated) | 9.7 | 2.5 | 5.0 | -1.6 | -4.0 | -0.7 | /
Cc1c(NS(=O)(=O)c2cccc(C(=O)OCC(=O)N(C)C3CCCCC3)c2)c(=O)n(-c2ccccc2)n1C | 2.5 | 5.4 | 2.3 | -2.5 | -0.4 | 33.7* | 20.7
CCN(Cc1ccccc1)C(=O)CSc1ncn[nH]1 | 6.5 | 2.2 | 1.9 | -2.9 | 1.0 | 5.8 | /
COc1cc2c(C(F)(F)F)c(-c3ccsc3)oc(=O)c2cc1OC | 1.6 | 8.2 | 7.1 | / | / | 58.9* | 39.0*
N[C@H]1CONC1=O | / | -2.1 | / | / | / | / | /
COc1ccccc1-n1c(C)c2c(OC)cccc(=O)c2c1C | 3.9 | 12.7 | 4.6 | 1.0 | 9.2* | 39.0* | 54.8*
Cc1ccc(NC2CCCCC2NS(=O)(=O)c2ccccc2)c(C)c1 (configuration not stated) | 1.4 | 6.5 | -5.0 | -1.1 | -0.2 | 4.0 | /
O=C(O)c1cccc(-c2nnn(Cc3ccccc3Cl)n2)c1 | 7.0 | 1.4 | -0.1 | -3.6 | -2.2 | 84.0* | 1.5
CN1CCc2c(sc3nc(SCC(=O)N4CCOCC4)n(-c4ccc(Cl)cc4)c(=O)c23)C1 | 1.7 | 2.9 | 7.1 | -2.1 | -2.0 | 1.3 | /
COc1cccc(/C=C/C(=O)OCC(=O)NCC2CCCCC2)c1OC | -0.5 | 8.1 | 4.5 | / | / | 79.5* | 79.0*
CCc1sc(/C=C(/C#N)C(N)=S)cc1[N+](=O)[O-] | 12.5 | / | 10.5 | -1.7 | 2.8 | 31.1* | 24.6
Cc1cc(SCC(=O)Nc2ccc3[nH]c(=O)[nH]c3c2)nc2ccccc12 | 1.8 | -3.0 | 2.6 | / | / | 10.5 | /
Cc1ccc(C(=O)O/N=C2\CCCc3ccccc32)cc1 | 5.0 | 11.3 | 5.2 | -1.3 | 1.6 | 42.0* | 40.4*
COc1cccc(C(=O)OCn2nnc3ccccc3c2=O)c1 | 7.5 | 1.4 | 8.9 | -0.8 | 2.1 | 36.8* | 21.5
SMILES | PAFAH1B2 inh | pPAFAH FP inh | PAFAH1B3 inh | IMP-1 inh | VIM-2 inhibitor | PAFAH2 FP inh | PAFAH2 FP conf
CCn1c(SCC(=O)NC2CCCCC2)nnc1-c1ccco1 | 8.0 | 5.5 | 1.7 | -0.8 | 0.8 | 4.0 | /
COCCCNC(=S)NNC(=O)c1ccc(C(C)(C)C)cc1 | -1.0 | 5.4 | 0.5 | -1.0 | -4.0 | -2.1 | /
CSCCC(NS(=O)(=O)c1ccc(Cl)c(Cl)c1)C(=O)O (configuration not stated) | 13.4 | -9.0 | 3.1 | -2.8 | -1.4 | 68.0* | 70.8*
O=C(COC(=O)c1ccccc1Br)Nc1ccc(F)cc1 | 5.4 | 11.9 | 5.1 | -4.2 | -2.5 | 76.1* | 69.6*
O=C(COC(=O)C1C2CC3OC(=O)C1C3C2)Nc1cccc(C(F)(F)F)c1 (configuration not stated) | -1.8 | 6.8 | 9.6 | -2.5 | -3.9 | 70.8* | 78.5*
Cc1ccc(NC(=O)COC(=O)c2ccc(CN3CCCC3=O)cc2)cc1C | 0.4 | / | 8.6 | / | / | 91.8* | 84.6*
Cc1ccccc1C(=O)O/N=C1\CCS(=O)(=O)c2sccc21 | 12.0 | 7.0 | -9.0 | 0.0 | 2.1 | 68.3* | 68.2*
Cc1ccc2oc(-c3ccccc3C(=O)O)cc(=O)c2c1 | 6.9 | -0.8 | 8.7 | -2.8 | 1.1 | 3.8 | /
CC(=O)N1CCN(c2nc(C)nc3sc4c(c23)CCC(C)C4)CC1 (configuration not stated) | 0.7 | 3.4 | -7.6 | -0.7 | -1.0 | 30.2* | 14.1
O=C(OCN1C(=O)c2ccccc2C1=O)c1ccc(Cl)nc1 | 5.0 | 7.0 | 1.9 | -6.6 | -1.9 | -2.1 | /
Cn1c(=O)c2c(nc(N3CCOCC3)n2CCCNC2=NCCCCC2)n(C)c1=O | 3.6 | -3.6 | 9.8 | -3.1 | 3.9 | 2.3 | /
CCOc1ccc(CN(C)C(=O)c2cc(S(=O)(=O)N3CCCC3)ccc2C)cc1 | 6.0 | -1.9 | -0.6 | / | / | 12.1 | /
O=C(COC(=O)c1ccccc1-n1cnnn1)c1ccc(F)cc1 | 0.3 | -4.4 | 9.0 | / | / | -1.2 | /
CCCc1cc(=O)[nH]c2nnc(SCC(=O)Nc3nccs3)n12 | -0.9 | -2.6 | 7.6 | / | / | 3.6 | /
O=C(O)C1CCN(S(=O)(=O)c2cccc3nonc23)CC1 | 1.5 | 7.2 | 6.5 | -2.4 | -0.4 | -4.1 | /
O=C(COC(=O)C1C2CC3OC(=O)C1C3C2)Nc1ccc(Cl)cc1 (configuration not stated) | -0.1 | 7.7 | 2.4 | -3.3 | -1.4 | 83.6* | 73.7*
O=C(COC(=O)c1ccc(CN2CCCC2=O)cc1)Nc1ccc(F)cc1 | 0.4 | 8.4 | 5.9 | / | / | 85.5* | 86.3*
COc1ccc2cc(C[C@@H]3CC[C@@H](CNC(N)=O)O3)ccc2c1 | -0.4 | 5.8 | 7.7 | / | / | -1.6 | /
O=C1CCC/C=C\C[C@@H](CC(=O)N(CCO)Cc2ccccc2)C(=O)N[C@H](c2ccccc2)CO1 | 7.4 | 8.7 | 6.5 | / | / | 66.2* | 56.3*
O=C(COC(=O)c1ccccc1)Nc1cccc(S(=O)(=O)N2CCCCC2)c1 | 1.6 | / | 4.3 | / | / | 39.8* | 23.3
CCN(Cc1ccccc1)C(=O)COc1cc(=O)n(CC)c2ccccc12 | 6.8 | 5.9 | 1.8 | -2.0 | -2.0 | 4.0 | /

High-throughput results (PubChem BioAssay)
